# NALP1 yeast inh: NALP1 inflammasome inhibitors in reconstituted yeast, colorimetric, S. cerevisiae, triplicate retest; AID 2071, 2009; S. cerevisiae NALP1/ASC/caspase-1 growth, X-gal OD620, 72 h; 0.61% of 280,000 active; inhibition, % at 10 µM; in the data active = inhibition mostly above about 24%, no sharp cut-off; inactive = mostly below about 32%
# PolyA inhibitor: polyadenylation inhibitors in yeast reporter cells, primary screen, luminescence, S. cerevisiae; S. cerevisiae SKY197-pL101 polyadenylation reporter, beta-gal luminescence; efflux-impaired pdr1/pdr3 knockout yeast; score 100 = 6 SD above DMSO; 0.02% of 300,000 active; activity score, % at 12 µM;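 active = lowest replicate activity score at least 50, where 100 means six control SD above control mean; inconclusive = lowest score under 50 but half or more replicates reach 50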;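 also: yeast exposed to compound for 9 h at 30 °C; higher score means more reporter readthrough which indicates perturbed polyadenylation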
# L major viab: Leishmania major promastigote growth inhibition, primary screen; Leishmania major promastigotes, resazurin fluorescence viability; inhibition, % at 10 µM; 9% of 200,000 active; AID 1063, 2008; in the data active = inhibition above about 50%;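 also: promastigotes grown with compound for 44 hours at 28 °C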
# Calb FLC: C. albicans growth inhibition with fluconazole, primary screen, CaCi-2 strain, Alamar Blue fluorescence; C. albicans CaCi-2 + fluconazole, 48 h; growth inhibition, % (concentration not given with the values); 0.57% of 300,000 active; AID 1979, 2009;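 active = growth inhibition above about 58% in most replicates, limit read from the data, passing the limit was not always enough; inconclusive = exactly half the replicates above a set limit; inactive = most replicates below a set limit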;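 also: all wells also contain fluconazole at 8 µg/ml as a sub-toxic cotreatment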
# T cruzi repl: inhibitors of intracellular T. cruzi growth, primary screen, luminescence, NIH3T3 host cells; T. cruzi beta-gal in NIH3T3, 90 h; inhibition, % (test concentration not listed); 1.4% of 300,000 active; AID 1885, 2009;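 active = mean inhibition across valid replicates above about 55%, limit read from the data; inconclusive = mean below that limit but half or more replicates reach it; inactive = mean below it, under half of replicates reach it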;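 also: signal also drops with host cell toxicity which is not excluded here; higher percent means less beta-gal luminescence so fewer parasites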
#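 assay system = mouse NIH/3T3 fibroblasts infected with β-gal-expressing T. cruzi Tulahuen C4 | input = 5,000 NIH/3T3 host cells per well | buffer or medium = DMEM plus 2% FBS | timing = 3 h host attachment, then at least 90 h co-culture | measured by = GalScreen luminescence, 60 min | evaluation = luminescence reflecting intracellular parasite burden, expressed as percent inhibition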
# NALP3 yeast inh: NALP3 inflammasome inhibitors in reconstituted yeast, primary screen, luminescence, uHTS; Yeast reconstituted NLRP3/ASC/caspase-1, beta-gal luminescence, 24 h; 0.39% of 330,000 active; inhibition, % at 10 µM;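 active = inhibition of 50% or more; inactive = inhibition below 50%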
# Hits are given with their value; . = inactive; ? = inconclusive; / = not tested or not shown. Shown is part of a subset that was picked to be rich in hits.
SMILES,NALP1 yeast inh,PolyA inhibitor,L major viab,Calb FLC,T cruzi repl,NALP3 yeast inh
CC(CCc1ccccc1)NC(=O)c1cncc(Br)c1 (configuration not stated),.,.,.,.,.,.
COc1ccccc1CNC(=O)COC(=O)C1CCN(c2ccc(C(F)(F)F)cn2)CC1,/,.,/,.,.,.
COc1ccccc1C(=O)NCC(=O)N/N=C/c1cc(Br)ccc1OC(=O)/C=C\c1ccco1,.,.,92,.,.,.
COc1ccc(NS(=O)(=O)c2cccc(NC(=O)c3cnccn3)c2)cc1Br,.,.,100.0,.,68.2,.
CC1=C/C(=N\NC(=S)NCc2ccccc2)CC1,.,.,.,.,69,.
COc1ccc(CNC(=S)Nc2cccc(F)c2)cc1,.,.,/,.,.,.
Cc1ccccc1C(=O)c1cccn1CC(=O)NCCCN1CCCCC1,.,.,/,.,.,.
C=CCN(c1ccccc1)S(=O)(=O)c1cccc(C(=O)NC2CCN(Cc3ccccc3)CC2)c1,/,.,/,.,61,.
COc1ccc(C2CC(c3ccc(Br)cc3)=NN2C(=O)CN2CCCC2)cc1 (configuration not stated),.,.,/,.,.,.
c1cc(C2CCN(Cc3nc(-c4ccc5c(c4)OCO5)no3)CC2)ccn1,.,.,94.6,.,.,.
O=C(COC(=O)c1cc(Cl)ccc1[N+](=O)[O-])NCc1ccc(Cl)cc1Cl,.,.,62.2,.,.,.
COc1ccc(-c2c(C#N)c(N)nc3c2CCc2ccccc2-3)cc1OC,.,.,.,?,.,.
CC(NC(=O)CCSc1nc(-c2ccc3c(c2)OCO3)cc(C(F)(F)F)n1)c1ccccc1 (configuration not stated),.,.,62,.,?,.
COc1ccc(OC)c(Nc2nc(-c3sc(C)nc3C)cs2)c1,.,.,.,.,.,.
Cc1ccc(C)c(NC(=O)CSc2nc3ccc(N4C(=O)c5ccccc5C4=O)cc3s2)c1,.,.,99,.,.,.
O=C(COC(=O)c1ccc(S(=O)(=O)N2CCCC2)cc1)NCc1cccs1,.,.,.,.,.,.
O=C(CCNc1ccc(F)cc1)c1cccc([N+](=O)[O-])c1,.,.,97,.,.,.
CCOC(=O)NC(c1cccc(Cl)c1)C1CCCCCC1=O (configuration not stated),43,.,.,.,.,.
O=S(=O)(Nc1cccc(-c2cn3cccnc3n2)c1)c1ccc(-c2ccccc2)cc1,.,.,.,.,.,.
Cc1ccc(NC(=O)C(Nc2cccc(C)c2)c2ccccc2)cc1 (configuration not stated),/,.,59.1,.,.,.
CN(C)c1nc(SCCOC(=O)c2ccccc2)nc(N(C)C)n1,.,.,.,.,.,.
COc1cc(/C=N/NC(N)=S)ccc1OC(=O)c1ccc(C)cc1,.,.,.,.,.,.
CC(=O)c1ccc(NC(=S)N2CCN(CCN3C(=O)c4cccc5cccc(c45)C3=O)CC2)cc1,.,.,.,.,.,.
O=C(Nc1cccc(S(=O)(=O)N2CCCCC2)c1)c1cc(=O)[nH]c2ccccc12,/,/,/,/,/,.
O=C(CCC(=O)Nc1ccc(Br)cc1)N/N=C/c1cc([N+](=O)[O-])ccc1O,.,.,.,.,.,.
SMILES,NALP1 yeast inh,PolyA inhibitor,L major viab,Calb FLC,T cruzi repl,NALP3 yeast inh
CCOC(=O)C1CCN(S(=O)(=O)c2cc(Cl)c(C)cc2OC)CC1,.,.,91,.,.,.
CCN(CCNC(=O)C1CCN(Cc2nc(-c3ccc(Cl)cc3)oc2C)CC1)c1ccccc1,.,.,.,?,.,.
N/C(=N\N=C\c1cccs1)SC1CC(=O)N(c2ccc(Br)cc2)C1=O (configuration not stated),.,.,100,.,.,.
COc1ccc(NC(=O)NCCc2cccc(Cl)c2)cc1OC,.,.,.,.,.,.
O=C(Cc1ccc(Cl)cc1Cl)OCC(=O)N1CCN(C(=O)c2ccco2)CC1,.,.,.,.,.,.
Cc1cc(C)n(-c2cc(N3CCN(S(=O)(=O)c4ccc5ccccc5c4)CC3)ccc2[N+](=O)[O-])n1,.,.,59,.,.,.
O=C(Oc1ccccc1F)c1ccc2c(=O)n3c(nc2c1)CCC3,/,.,/,.,.,.
OCCN1CCN(c2cc(-c3ccccc3)c3ccccc3n2)CC1,.,.,68.7,.,.,.
CCOc1ccc(/C=C/C2=CC(C)(C)NC(=S)N2)cc1,.,.,.,109.8,.,.
Cc1cccc(/C(N)=N/OC(=O)N2CCOCC2)c1,.,.,56,.,60,.
Cc1[nH]c2ccccc2c1C(=O)COC(=O)CCS(=O)(=O)c1ccccc1Cl,.,.,60,.,.,.
CC(C)C(c1nnnn1CCc1ccccc1)N1CCOCC1 (configuration not stated),.,.,.,.,.,.
CN1CCN(CC(O)COc2ccc(OCC(O)CN3CCN(C)CC3)cc2)CC1 (configuration not stated),.,.,.,.,.,.
O=C(COC(=O)Cc1ccc(Cl)cc1Cl)Nc1ccc(OC(F)F)cc1,.,.,70,.,.,.
COc1cccc(/C=N/Nc2ccc([N+](=O)[O-])cn2)c1O,.,.,/,97.2,.,.
O=C(Nc1cccnc1Cl)c1cc2c(s1)-c1ccccc1OC2,.,.,/,.,.,.
CC(=O)c1cccc(NC(=O)CN(C)S(=O)(=O)c2cccc3nsnc23)c1,32.2,.,/,.,.,.
NC(=O)c1ccc(Nc2nnc(-c3ccc(O)cc3)c3ccccc23)cc1,.,.,.,85.5,.,.
COc1ccc(Cn2c(=O)[nH]c3cc(C(=O)N4CCN(c5ccc(C(C)=O)cc5)CC4)ccc3c2=O)cc1,.,.,/,.,.,.
S=C(NC1CCCCC1)N1CCN(C/C=C/c2ccccc2)CC1,.,.,94.4,.,.,.
CC(C)CCN1C(=O)c2ccc(C(=O)OCC(=O)N(CC(C)C)C3CCS(=O)(=O)C3)cc2C1=O (configuration not stated),/,/,/,/,/,.
O=C(/C=C/c1ccco1)Nc1cccc(NC(=O)/C=C/c2ccco2)n1,.,.,64.1,.,.,.
Cc1cc(NC(=O)CN(C)S(=O)(=O)c2cccc(Cl)c2)no1,.,.,.,.,.,.
CCCCn1c(SCC(=O)Nc2cccc(OC)c2)nc2ccc(N3CCOCC3)cc2c1=O,.,.,.,96,.,.
O=C(NCC1COc2ccccc2O1)c1cccc(S(=O)(=O)N2CCN(c3ccccc3)CC2)c1 (configuration not stated),/,/,/,/,/,.
SMILES,NALP1 yeast inh,PolyA inhibitor,L major viab,Calb FLC,T cruzi repl,NALP3 yeast inh
Cc1ccc(S(=O)(=O)NCCCN2CCOCC2)cc1C,.,.,88,.,.,.
O=C(O)CCN1C(=O)S/C(=C\c2cccnc2)C1=O,.,.,/,.,.,.
Cc1cccc(C)c1OCC(=O)NNC(=S)NC(=O)C1CC1,.,.,/,76,.,.
Cc1ccc(-c2csc3ncnc(-n4nnc5ccccc54)c23)cc1C,.,.,76,.,.,.
O=C(NCCCn1ccnc1)C(=O)NCC(c1cccnc1)N1CCN(c2ccc(F)cc2)CC1 (configuration not stated),.,.,.,.,.,.
Cc1ccc(C)c(OCCOCCN2CCOCC2)c1,.,.,91.8,.,.,.

# Screening results from PubChem BioAssay.
